Test results: PubChem BioAssay AID2307 (NMMLSC, 2010)

Target: Regulator of G-protein signaling 8 (Homo sapiens) (UniProt P57771)
Test: RGS8-Galphao interaction modulators, SAR follow-up, biochemical, multiplex bead flow cytometry, SAR compounds (AID 2307)
Settings: bead-based flow cytometry, AF488-Galphao binding to RGS8
Method in brief: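 Material: streptavidin bead-bound biotinylated RGS8 / Replication: duplicate wells per compound concentration / Doses: nine compound concentrations / Reagent: AlexaFluor488-labelled Galphao, GDP-AlF4-activated, 7 nM final / Measure: normalised binding, fitted EC50 and derived Ki / Incubation: Bead–Galphao binding for 30–90 min at room temperature / Measured by: flow cytometry, 530 nm bead fluorescence / Controls: DMSO high, blank beads low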

Sequence of Regulator of G-protein signaling 8 (Homo sapiens) (P57771 whole entry, looked up): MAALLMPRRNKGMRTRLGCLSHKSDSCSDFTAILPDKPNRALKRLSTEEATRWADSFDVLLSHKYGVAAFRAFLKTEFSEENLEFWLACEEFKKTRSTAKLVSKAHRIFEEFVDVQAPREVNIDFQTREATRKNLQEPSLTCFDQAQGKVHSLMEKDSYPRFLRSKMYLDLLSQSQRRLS

Row | Structure (SMILES) | EC50
1 | NS(=O)(=O)c1ccc(N/N=C/c2ccc(O)c(O)c2O)c([N+](=O)[O-])c1 | 29 nM

Same assay, conditions: bead-based flow cytometry, AF488-Galphao binding to RGS8; measured here: Ki calculated from EC50

Row | Structure (SMILES) | Ki
2 | NS(=O)(=O)c1ccc(N/N=C/c2ccc(O)c(O)c2O)c([N+](=O)[O-])c1 | 20 nM
3 | CN1CCN(C2=C(Cl)C(=O)C(c3cnc(N4CCCCC4)s3)=C(Cl)C2=O)CC1 | 20 nM
4 | Cc1[nH]n(-c2ccccc2)c(=S)c1C=Nc1cccc([N+](=O)[O-])c1 | 180 nM
5 | CC(=O)OCCCNc1cc(Sc2nc3ccccc3s2)c2nonc2c1[N+](=O)[O-] | 70 nM
6 | Cc1cccc(N2CCN(C(=O)Cn3sc4nc(C)cc(C)c4c3=O)CC2C)c1 (stereo not given) | 460 nM
7 | CCN=c1scc(C)n1/N=C/c1ccc(O)c(O)c1O | 470 nM
8 | O=C(COc1ccccc1C(=O)N/N=C/c1ccc(O)c(O)c1)N/N=C/c1ccc(O)c(O)c1 | 100 nM
9 | O=C(NCCCN1CCOCC1)c1sc2cc([N+](=O)[O-])ccc2c1Cl | 470 nM
10 | CCN(CC)S(=O)(=O)c1cccc(-c2n[nH]c(=S)n2/N=C/c2ccc(C(=O)OC)cc2)c1 | 2590 nM
11 | CCC(=O)NC(c1ccc(C)cc1)c1cc([N+](=O)[O-])c2cccnc2c1O (stereo not given) | 3590 nM
12 | O=c1c2ccccc2sn1-c1ccc(S(=O)(=O)N2CCCC2)cc1 | 20 nM
13 | CCN(CC)S(=O)(=O)c1cccc(C(=O)N/N=C/c2ccc(O)c(O)c2O)c1 | 340 nM
14 | O=C(Cc1csc(N2CCOCC2)n1)N/N=C/c1ccc(O)c(O)c1O | 320 nM
15 | Cc1[nH]n(-c2ccccc2)c(=S)c1C=NCCCN=Cc1c(C)[nH]n(-c2ccccc2)c1=S | 430 nM
16 | CC(NC(=O)c1sc2cc([N+](=O)[O-])ccc2c1Cl)C(C)(C)C (stereo not given) | 170 nM
17 | CCOC(=O)c1sc(NC(=O)CSc2nnc(Cc3ccccc3)o2)c(C#N)c1C | 150 nM
18 | O=C1C(Cl)=C(N2CCCCC2)C(=O)C(Cl)=C1c1cnc(N2CCCCC2)s1 | 60 nM
19 | COc1ccc(C2=CC(=O)C=CC2=O)cc1 | 150 nM
20 | Nc1c(C(=O)NCC2CCCO2)sc2nc3c(c(-c4ccco4)c12)CC/C3=C/c1ccco1 (stereo not given) | 400 nM
21 | Cc1cccc(N2CCN(C(=O)COc3nsc4nc(C)cc(C)c34)CC2C)c1 (stereo not given) | 2640 nM
22 | CN=c1scc(C)n1/N=C/c1ccc(O)c(O)c1O | 260 nM
23 | COC(=O)CCC(=O)Nc1sc(C)c(C)c1C(N)=O | 700 nM
24 | CC1(C)OC(=O)C(=Cc2ccc(-c3ccc(S(N)(=O)=O)cc3)o2)C(=O)O1 | 580 nM
25 | Cc1cc(Cl)ccc1N=c1ssnc1Cl | 110 nM
